ChEMBL document CHEMBL1765039, “Geminal dialkyl derivatives of N-substituted pantothenamides: synthesis and antibacterial activity” (2011)
In brackets after ≈: the same amount, converted by molar mass.

Experiments:
Staphylococcus aureus [1] = assay: Antibacterial activity against 10^6 CFU/ml oxacillin-susceptible Staphylococcus aureus ATCC 29213 after 18 hrs by NCCLS broth microdilution method; type: functional; conditions: ATCC 29213, 18 h
Outline: (§1)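 Broth microdilution per NCCLS, in 96-well plates; strains grown on Trypticase soy media. Compounds dissolved in 10% (v/v) acetone in water, serially diluted to 0.5–256 µg/mL (10 levels, twofold). Wells inoculated with 10⁶ cfu/mL suspension, 37 °C for 18 h. MIC = lowest concentration with no visible growth, converted to µM by molecular weight; average of at least four separate experiments.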

Staphylococcus aureus [2] = assay: Antibacterial activity against 10^6 CFU/ml methicillin or oxacillin-resistant Staphylococcus aureus ATCC 43300 after 18 hrs by NCCLS broth microdilution method; type: functional; conditions: ATCC 43300, 18 h; outline: as §1
Staphylococcus aureus [3] = assay: Antibacterial activity against Staphylococcus aureus 29213 at 150 ug/ml after 24 hrs by agar diffusion method; type: functional; conditions: Staphylococcus aureus, 29213, 24 h; read-out: DIZ
Outline: (§2)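 Agar diffusion per NCCLS. Mueller-Hinton agar plates were swab-inoculated and dried 5 min. Sterile 1 cm discs were loaded with compound solution and placed on the plates. Incubation was 24 h at 37 °C (A. baumannii, E. coli, K. pneumoniae, S. aureus) or 30 °C (B. subtilis). Read-out was inhibition zone diameter, with ampicillin as positive control.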

Klebsiella pneumoniae = assay: Antibacterial activity against Klebsiella pneumoniae 13883 at 150 ug/ml after 24 hrs by agar diffusion method; type: functional; conditions: Klebsiella pneumoniae, 13883, 24 h, read-out: DIZ; outline: as §2
Acinetobacter baumannii = assay: Antibacterial activity against Acinetobacter baumannii 19606 at 150 ug/ml after 24 hrs by agar diffusion method; type: functional; conditions: Acinetobacter baumannii, 19606, 24 h, read-out: DIZ; outline: as §2
Escherichia coli = assay: Activity of Escherichia coli pantothenate kinase
Outline: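 E. coli PanK, expressed and purified, at 278 nM in 50 mM Tris-HCl pH 7.6. Mix: ATP 1.5 mM, NADH 0.3 mM, phosphoenolpyruvate 0.5 mM, MgCl₂ 10 mM, KCl 20 mM, pyruvate kinase and lactate dehydrogenase (5 units each). Started by adding substrate (10–160). ADP formation was coupled to NADH loss, read at 340 nm, 25 °C. Kinetic parameters came from a Michaelis–Menten fit.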

| SMILES | MIC (Staphylococcus aureus [1]) | MIC (Staphylococcus aureus [2]) | zone of inhibition at 150 µg/mL (Staphylococcus aureus [3]) | zone of inhibition at 150 µg/mL (Klebsiella pneumoniae) | zone of inhibition at 150 µg/mL (Acinetobacter baumannii) | Km (Escherichia coli) | kcat (Escherichia coli) |
| --- | --- | --- | --- | --- | --- | --- | --- |
| CCCCCCCCCNC(=O)CCNC(=O)[C@H](O)C(C)(C)CO | 0.4 µM (≈ 0.138 µg/mL) | 0.4 µM (≈ 0.138 µg/mL) | 16 mm | < 11 mm | < 11 mm |  |  |
| CCCCCC[C@](C)(CO)[C@@H](O)C(=O)NCCC(=O)NCCCCC | > 715 µM | > 715 µM | 16 mm | < 11 mm | < 11 mm |  |  |
| CCCCCNC(=O)CCNC(=O)[C@H](O)[C@@](C)(CO)CC(C)C | 101 µM (≈ 33.4 µg/mL) | 51 µM (≈ 16.9 µg/mL) | 16 mm | < 11 mm | < 11 mm |  |  |
| C=CCC(CO)(CC=C)[C@@H](O)C(=O)NCCC(=O)NCCCCC | 376 µM (≈ 128 µg/mL) | 376 µM (≈ 128 µg/mL) | 16 mm | < 11 mm | < 11 mm |  |  |
| C=CC[C@](C)(CO)[C@@H](O)C(=O)NCCC(=O)NCCCCC | 3.2 µM (≈ 1.01 µg/mL) | 3.2 µM (≈ 1.01 µg/mL) | 16 mm | < 11 mm | < 11 mm | 534 µM | 0.87 s⁻¹ |
| CCCCCNC(=O)CCNC(=O)[C@H](O)[C@@](C)(CO)CC1CC1 | 24 µM (≈ 7.88 µg/mL) | 24 µM (≈ 7.88 µg/mL) | 16 mm | < 11 mm | < 11 mm |  |  |
| C=CC[C@](C)(CO)[C@@H](O)C(=O)NCCC(=O)NCCCCCCCCC | 1 µM (≈ 0.371 µg/mL) | 1 µM (≈ 0.371 µg/mL) | 16 mm | < 11 mm | < 11 mm |  |  |
| CCCCCNC(=O)CCNC(=O)[C@H](O)[C@](C)(CC)CO | 7 µM (≈ 2.12 µg/mL) | 7 µM (≈ 2.12 µg/mL) | 16 mm | < 11 mm | < 11 mm |  |  |
| CCCCCNC(=O)CCNC(=O)[C@H](O)C(C)(C)CO | 7 µM (≈ 2.02 µg/mL) | 7 µM (≈ 2.02 µg/mL) | 16 mm | < 11 mm | < 11 mm |  |  |
| CCCCCNC(=O)CCNC(=O)[C@H](O)[C@@](C)(CO)CCC | 13 µM (≈ 4.11 µg/mL) | 13 µM (≈ 4.11 µg/mL) | 16 mm | < 11 mm | < 11 mm |  |  |
| CCCCCNC(=O)CCNC(=O)[C@H](O)C(CO)(CCC)CCC | > 744 µM | > 744 µM | 16 mm | < 11 mm | < 11 mm |  |  |
| CCCCCNC(=O)CCNC(=O)[C@H](O)[C@@](C)(CO)Cc1ccccc1 | > 703 µM | > 703 µM | 16 mm | < 11 mm | < 11 mm |  |  |
| CCCCCNC(=O)CCNC(=O)[C@H](O)[C@@](C)(CO)CC1CCC1 | 374 µM (≈ 128 µg/mL) | 374 µM (≈ 128 µg/mL) | 16 mm | < 11 mm | < 11 mm |  |  |
